{"data": "Measurements collected from several papers", "mraY": "mraY (Staphylococcus aureus, UniProt Q2FZ93)", "note": "Each line is one published result; the experiments were not run side by side."}
{"Compound": "CCCCCCC#Cc1cncc(-c2nnc(SC[C@H]3O[C@@H](n4ccc(=O)[nH]c4=O)[C@H](O)[C@@H]3O)n2CCO)c1", "target": "mraY", "assay": "cell-free assay, inhibitor", "conditions": "250 µM", "endpoint": "inhibition", "result": "22%"}
{"Compound": "C[C@]1(O)CCCN(c2nc(Nc3ccc(S(=O)(=O)N[C@H]4CC[C@H](CN5CCN(c6ccc(C7CCC(=O)NC7=O)cc6F)CC5)CC4)cc3Cl)ncc2C(F)(F)F)C1 (stereo partly shown)", "target": "Serine/threonine-protein kinase DCLK3 (DCLK3, Homo sapiens, UniProt Q9C098)", "assay": "binding, competition with immobilised ligand", "conditions": "1 µM", "endpoint": "remaining binding", "result": "52%"}
{"Compound": "CCCCC(=O)Nc1ccc(-c2ccc3ncn(CCC)c(=O)c3c2)cn1", "target": "Atypical kinase COQ8B, mitochondrial (COQ8B, Homo sapiens, UniProt Q96D53)", "assay": "binding, competition with immobilised ligand", "conditions": "0.5 µM", "endpoint": "remaining binding", "result": "99%"}
{"Compound": "NC/C(=C\\F)COc1cccc(Cn2c(=S)[nH]c(=O)c3[nH]cnc32)c1", "target": "B1 bradykinin receptor (BDKRB1, Homo sapiens, UniProt P46663)", "assay": "ligand displacement, radioligand", "conditions": "10 µM", "endpoint": "inhibition", "result": "< 50%"}
{"Compound": "Cc1cc(S(=O)(=O)N[C@H]2CC[C@H](CN3CCN(c4ccc(C5CCC(=O)NC5=O)cc4F)CC3)CC2)ccc1Nc1ncc(C(F)(F)F)c(N2CCC[C@](C)(O)C2)n1 (stereo partly shown)", "target": "Aurora kinase C (AURKC, Homo sapiens, UniProt Q9UQB9)", "assay": "binding, competition with immobilised ligand", "conditions": "1 µM", "endpoint": "remaining binding", "result": "50%"}
{"Compound": "CCCCCCC#Cc1cncc(-c2nnc(SCc3cc([N+](=O)[O-])cc([N+](=O)[O-])c3)n2C2CCNCC2)c1", "target": "mraY", "assay": "cell-free assay, inhibitor", "conditions": "250 µM", "endpoint": "inhibition", "result": "> 80%"}
{"Compound": "Cc1cc(-c2ccnc3[nH]cc(F)c23)cc(F)c1[C@@]1(O)[C@H](C)CN(C(=O)CN)C[C@@H]1C", "target": "Rho-associated protein kinase 1 (ROCK1, Homo sapiens, UniProt Q13464)", "assay": "enzyme activity, inhibitor", "conditions": "0.1 µM", "endpoint": "remaining activity", "result": "13.5%"}
{"Compound": "Cc1n[nH]c2ccc3nc(-c4ccc(C(=O)NCCN(C)C)cc4F)c4c(c3c12)CCCC4", "target": "Receptor-type tyrosine-protein kinase FLT3 (FLT3, Homo sapiens, UniProt P36888, ITD)", "assay": "enzyme activity, inhibitor, radiometric", "conditions": "0.5 µM", "endpoint": "remaining activity", "result": "13%"}
{"Compound": "COc1ccc2oc(-c3ccc4nc(N)oc4c3)c/c(=N\\c3ccccc3NC(=O)CCN)c2c1", "target": "Mitogen-activated protein kinase kinase kinase 8 (MAP3K8, Homo sapiens, UniProt P41279)", "assay": "binding", "conditions": "1 µM", "endpoint": "remaining binding", "result": "104%"}
{"Compound": "C[C@]1(O)CCCN(c2nc(Nc3ccc(S(=O)(=O)N[C@H]4CC[C@H](CN5CCN(c6ccc(C7CCC(=O)NC7=O)cc6F)CC5)CC4)cc3F)ncc2C(F)(F)F)C1 (stereo partly shown)", "target": "BMP-2-inducible protein kinase (BMP2K, Homo sapiens, UniProt Q9NSY1)", "assay": "binding, competition with immobilised ligand", "conditions": "1 µM", "endpoint": "remaining binding", "result": "74%"}
{"Compound": "CCCCCCC#Cc1cncc(-c2nnc(SCc3ccc([N+](=O)[O-])o3)n2CCCN)c1", "target": "mraY", "assay": "cell-free assay, inhibitor", "conditions": "250 µM", "endpoint": "inhibition", "result": "71%"}
{"Compound": "CCCC[C@H](NC(=O)[C@H](Cc1c[nH]c2ccccc12)N(C)C(=O)C1(O)C[C@H](O)[C@@H](NC(C)=O)[C@H]([C@H](O)[C@H](O)CO)O1)C(=O)N[C@@H](CC(=O)O)C(=O)N[C@@H](Cc1cccc(Br)c1)C(N)=O (stereo partly shown)", "target": "Gastrin/cholecystokinin type B receptor (CCKBR, Homo sapiens, UniProt P32239)", "assay": "β-arrestin recruitment, agonist", "test system": "HTLA", "endpoint": "Emax", "result": "102%"}
{"Compound": "CCN1/C(=C/C(C)=O)Sc2ccc(F)cc21", "target": "B2 bradykinin receptor (BDKRB2, Homo sapiens, UniProt P30411)", "assay": "ligand displacement, radioligand", "conditions": "10 µM", "endpoint": "inhibition", "result": "0%"}
{"Compound": "C1=C/COCc2cc(ccc2OCCN2CCCC2)Nc2nccc(n2)-c2cccc(c2)COC/1", "target": "Activin receptor type-2B (ACVR2B, Homo sapiens, UniProt Q13705)", "assay": "binding", "conditions": "0.1 µM", "endpoint": "remaining binding", "result": "63%"}
{"Compound": "N#Cc1ccc(NC(=O)Nc2ccccc2)cc1", "target": "Testis-specific serine/threonine-protein kinase 1 (TSSK1B, Homo sapiens, UniProt Q9BXA7)", "assay": "cell-free assay, competition with immobilised ligand", "conditions": "25 µM", "endpoint": "remaining binding", "result": "83%"}
{"Compound": "CCCCCCC#Cc1cncc(-c2nnc(SCc3cc([N+](=O)[O-])cc([N+](=O)[O-])c3)n2CCOC2OC(CN)C(O)C2O)c1 (stereo not shown)", "target": "mraY", "assay": "cell-free assay, inhibitor", "conditions": "250 µM", "endpoint": "inhibition", "result": "> 80%"}
